The target of data set [1] is Sodium channel protein type 5 subunit alpha (Homo sapiens, UniProt Q14524). The experiment in a line: Inhibition of human Nav1.5 channel.
The nature of data set [2]: AUC in NMRI mouse at 1 mg/kg, iv and 5 mg/kg, po by LC-MS/MS analysis. The format is ADME, organism-based. As to conditions: plasma; call rule not given here.
For a further data set, the system named is Plasmodium falciparum. Nature of the data set: Antimalarial activity against Plasmodium falciparum K1 infected in human RBC after 72 hrs by hypoxanthine incorporation assay in presence of serum albumin. The format is functional, organism-based. As to conditions: K1, 72 h. The essentials:
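Mixture of drug, human red blood cells and P. falciparum incubated 3 days (72 h) with serum albumin present; growth read as hypoxanthine incorporation.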

The next data set addresses Cytochrome P450 2C19 (Homo sapiens, UniProt P33261). The experiment in a line: Inhibition of human recombinant CYP2C19 expressed in baculovirus-infected insect cells preincubated for 15 mins followed by substrate addition measured after 30 mins by luminescence assay. The format is ADME. As to conditions: recombinant enzyme, 0.5 h.
The next data set has as its target Cytochrome P450 2C9 (Homo sapiens, UniProt P11712). The experiment in a line: Inhibition of human recombinant CYP2C9 expressed in baculovirus-infected insect cells preincubated for 15 mins followed by substrate addition measured after 30 mins by luminescence assay. The format is ADME. Conditions: recombinant enzyme, 0.5 h.

Chain of Cytochrome P450 2C19 (P33261 whole entry): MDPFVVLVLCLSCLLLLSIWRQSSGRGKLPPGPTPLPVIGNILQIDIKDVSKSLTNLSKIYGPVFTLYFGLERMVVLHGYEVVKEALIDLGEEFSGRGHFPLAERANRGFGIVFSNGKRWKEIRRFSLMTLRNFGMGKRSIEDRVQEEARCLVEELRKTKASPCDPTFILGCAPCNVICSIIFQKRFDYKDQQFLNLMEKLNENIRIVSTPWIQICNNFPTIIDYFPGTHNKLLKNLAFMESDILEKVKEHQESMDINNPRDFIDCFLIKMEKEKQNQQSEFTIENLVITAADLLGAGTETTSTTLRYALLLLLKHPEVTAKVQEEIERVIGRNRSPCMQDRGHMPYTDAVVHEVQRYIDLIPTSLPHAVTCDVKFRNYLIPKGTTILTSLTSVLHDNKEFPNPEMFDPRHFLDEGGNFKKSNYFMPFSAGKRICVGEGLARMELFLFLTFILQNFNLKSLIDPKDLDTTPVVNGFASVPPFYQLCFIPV
Chain of Cytochrome P450 2C9 (P11712 whole entry): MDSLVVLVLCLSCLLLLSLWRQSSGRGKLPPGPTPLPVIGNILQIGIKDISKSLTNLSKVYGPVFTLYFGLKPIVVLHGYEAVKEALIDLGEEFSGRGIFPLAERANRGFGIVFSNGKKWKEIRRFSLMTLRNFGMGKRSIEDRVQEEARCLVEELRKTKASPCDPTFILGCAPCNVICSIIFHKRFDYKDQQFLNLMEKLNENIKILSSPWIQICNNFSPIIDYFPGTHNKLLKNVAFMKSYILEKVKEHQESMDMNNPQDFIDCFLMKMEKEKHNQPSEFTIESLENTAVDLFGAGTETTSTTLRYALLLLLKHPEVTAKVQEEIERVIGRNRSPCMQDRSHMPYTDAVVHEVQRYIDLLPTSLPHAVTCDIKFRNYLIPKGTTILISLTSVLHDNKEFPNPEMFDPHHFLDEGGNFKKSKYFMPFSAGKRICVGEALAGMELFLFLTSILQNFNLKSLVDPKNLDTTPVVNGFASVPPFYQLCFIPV
Chain of Sodium channel protein type 5 subunit alpha (Q14524 whole entry): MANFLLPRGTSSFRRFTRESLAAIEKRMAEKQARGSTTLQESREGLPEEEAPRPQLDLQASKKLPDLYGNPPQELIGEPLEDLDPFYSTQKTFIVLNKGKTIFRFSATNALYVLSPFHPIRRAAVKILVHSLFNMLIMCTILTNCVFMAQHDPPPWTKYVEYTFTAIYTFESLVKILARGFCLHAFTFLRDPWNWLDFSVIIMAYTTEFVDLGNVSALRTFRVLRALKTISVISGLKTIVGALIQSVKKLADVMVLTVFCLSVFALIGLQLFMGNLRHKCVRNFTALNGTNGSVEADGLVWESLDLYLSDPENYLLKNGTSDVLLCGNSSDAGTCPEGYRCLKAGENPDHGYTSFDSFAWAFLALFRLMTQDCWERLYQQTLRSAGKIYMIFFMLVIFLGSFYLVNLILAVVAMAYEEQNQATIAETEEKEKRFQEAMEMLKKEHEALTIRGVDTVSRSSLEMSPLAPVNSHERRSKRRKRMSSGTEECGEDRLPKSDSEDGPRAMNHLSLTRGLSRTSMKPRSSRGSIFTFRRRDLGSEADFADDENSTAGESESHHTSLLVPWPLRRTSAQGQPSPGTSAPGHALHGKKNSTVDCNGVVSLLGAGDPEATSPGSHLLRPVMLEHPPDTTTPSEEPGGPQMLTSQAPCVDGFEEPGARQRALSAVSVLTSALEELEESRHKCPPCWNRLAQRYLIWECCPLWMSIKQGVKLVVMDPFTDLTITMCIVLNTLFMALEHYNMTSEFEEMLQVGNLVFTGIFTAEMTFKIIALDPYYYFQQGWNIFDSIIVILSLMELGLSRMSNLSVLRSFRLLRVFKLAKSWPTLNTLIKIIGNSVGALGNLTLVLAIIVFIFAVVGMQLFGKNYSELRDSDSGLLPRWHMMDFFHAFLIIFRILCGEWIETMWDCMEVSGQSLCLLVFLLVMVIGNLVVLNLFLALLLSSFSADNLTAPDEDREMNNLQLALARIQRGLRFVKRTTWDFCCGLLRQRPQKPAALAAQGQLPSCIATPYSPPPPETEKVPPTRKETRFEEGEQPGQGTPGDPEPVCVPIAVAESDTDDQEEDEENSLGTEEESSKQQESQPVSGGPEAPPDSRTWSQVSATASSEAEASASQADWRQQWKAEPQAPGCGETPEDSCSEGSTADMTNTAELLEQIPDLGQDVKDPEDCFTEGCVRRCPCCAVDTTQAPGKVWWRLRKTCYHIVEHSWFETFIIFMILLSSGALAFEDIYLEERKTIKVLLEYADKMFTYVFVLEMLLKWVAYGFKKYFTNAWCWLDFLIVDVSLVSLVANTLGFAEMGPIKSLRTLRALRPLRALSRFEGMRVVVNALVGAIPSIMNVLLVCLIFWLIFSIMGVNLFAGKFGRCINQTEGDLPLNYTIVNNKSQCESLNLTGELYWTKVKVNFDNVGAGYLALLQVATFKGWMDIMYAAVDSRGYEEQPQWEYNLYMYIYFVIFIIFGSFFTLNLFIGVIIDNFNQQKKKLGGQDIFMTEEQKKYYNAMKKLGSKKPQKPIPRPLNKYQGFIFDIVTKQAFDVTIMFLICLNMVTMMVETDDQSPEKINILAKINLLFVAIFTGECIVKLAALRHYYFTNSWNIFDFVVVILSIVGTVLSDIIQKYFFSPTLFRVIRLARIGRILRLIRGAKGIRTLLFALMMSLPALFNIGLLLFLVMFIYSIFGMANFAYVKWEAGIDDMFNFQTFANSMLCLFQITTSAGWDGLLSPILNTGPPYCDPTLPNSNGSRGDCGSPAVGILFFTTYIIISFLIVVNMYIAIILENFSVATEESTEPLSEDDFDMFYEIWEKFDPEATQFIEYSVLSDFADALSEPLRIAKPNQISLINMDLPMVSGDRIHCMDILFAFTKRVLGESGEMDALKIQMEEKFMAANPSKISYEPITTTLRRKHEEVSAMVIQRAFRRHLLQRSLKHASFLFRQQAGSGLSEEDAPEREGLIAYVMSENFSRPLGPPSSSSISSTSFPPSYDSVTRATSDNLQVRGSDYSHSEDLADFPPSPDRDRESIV

In the case of `OC(CNC1CCCCC1)Cn1c2ccc(Br)cc2c2cc(Br)ccc21` (racemic), the “inhibition (INH)” value in data set [1] is listed as “Not Active”; on Cytochrome P450 2C19, “Active”; at Cytochrome P450 2C9 it was “Active”. Further, the AUC (commonly the area under the concentration-time curve, a measure of exposure) in data set [2] turned out to be 3750 ng·h/mL. Moreover, the IC50 – broadly, the concentration at which inhibition is half-maximal – in the data set on Plasmodium falciparum came out at 9 nM.

For the origin of these results see ChEMBL document CHEMBL3098117, “Identification and optimization of an aminoalcohol-carbazole series with antimalarial properties” (ACS Med Chem Lett, 2013).
